How the values were obtained:
[1] = test system: Mus musculus; assay: Anticonvulsant activity in ip dosed albino mouse by MES seizure test; type: functional
Procedure, shortened: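 Mice dosed intraperitoneally and challenged by maximal electroshock (MES). Dose-effect data taken at the time of peak effect, given in hours.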

[2] = Neurotoxicity in ip dosed albino mouse by rotarod test; type: toxicity, organism-based; conditions: in vivo
Procedure, shortened: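 Mice dosed intraperitoneally and tested on the rotorod for neurologic toxicity. Dose-effect data taken at the time of peak effect, given in hours.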

[3] = species on record: Mus musculus; assay: Protective index, ratio of TD50 for albino mouse by rotarod test to ED50 for albino mouse by MES seizure test; type: functional
Procedure, shortened: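 Protective index calculated as TD50/ED50. TD50 is from the mouse rotorod test and ED50 from the MES test, both after intraperitoneal dosing at the time of peak effect.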

CC(=O)N[C@H](COC(C)C)C(=O)NCc1ccccc1
ED50 [1]: 23 mg/kg | TD50 [2]: 77 mg/kg | Ratio TD50/ED50 [3]: 3.3

CCOC[C@@H](NC(C)=O)C(=O)NCc1ccccc1
ED50 [1]: 7.9 mg/kg | TD50 [2]: 44 mg/kg | Ratio TD50/ED50 [3]: 5.6

COCCOCCOC[C@@H](NC(C)=O)C(=O)NCc1ccccc1
ED50 [1]: > 300 mg/kg | TD50 [2]: > 300 mg/kg

CC(=O)N[C@H](COC(C)(C)C)C(=O)NCc1ccccc1
ED50 [1]: 30 mg/kg | TD50 [2]: 100 mg/kg

CC(=O)N[C@H](COc1ccccc1)C(=O)NCc1ccccc1
ED50 [1]: 100 mg/kg | TD50 [2]: 30 mg/kg

CCC1(c2ccccc2)C(=O)NC(=O)NC1=O [PHENOBARBITAL]
ED50 [1]: 22 mg/kg

CCCC(CCC)C(=O)[O-].[Na+] [VALPROATE SODIUM]
ED50 [1]: 270 mg/kg
